Test results taken from ChEMBL document CHEMBL1155950, “Novel amidino-substituted thienyl- and furylvinylbenzimidazole: derivatives and their photochemical conversion into corresponding diazacyclopenta[c]fluorenes. synthesis, interactions with DNA and RNA, and antitumor evaluation. 4” (J Med Chem, 2008).
Activity calls are given as the source filed them. No cut-off for these calls is given here.

Columns and labels:
[1] = tested on: HEp-2; assay: Antiproliferative activity against human Hep2 cells after 72 hrs by MTT assay; type: functional, cell-based; conditions: HEp-2, 72 h
Outline: (§1)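 Monolayer cultures in DMEM with 10% FBS, 2 mM L-glutamine, penicillin and streptomycin, at 37 °C in 5% CO2. Seeded at 1 × 10⁴ to 3 × 10⁴ cells/mL on day 0. Compounds added at 10^-8 to 10^-4 M, then 72 h. MTT read-out, quadruplicate in three experiments, with a solvent control. IC50 by linear regression of percent growth around 50%.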

[2] = tested on: HeLa; assay: Antiproliferative activity against human HeLa cells after 72 hrs by MTT assay; type: functional, cell-based; outline: as §1
[3] = tested on: MIA PaCa-2; assay: Antiproliferative activity against human MiaPaCa2 cells after 72 hrs by MTT assay; type: functional, cell-based; conditions: MIA PaCa-2, 72 h; outline: as §1
[4] = tested on: SW-620; assay: Antiproliferative activity against human SW620 cells after 72 hrs by MTT assay; type: functional, cell-based; conditions: SW-620, 72 h; outline: as §1
[5] = tested on: MCF7; assay: Antiproliferative activity against human MCF7 cells after 72 hrs by MTT assay; type: functional, cell-based; conditions: MCF7, 72 h; outline: as §1
[6] = Antiproliferative activity against human WI38 cells after 72 hrs by MTT assay; type: cell-based; conditions: WI-38, 72 h
[7] = tested on: Nucleic Acid; assay: Binding affinity to polyA-polyU double stranded RNA at 0.3 of [compound]/[double stranded polynucleotide] at pH 7.0 by thermal denaturation assay; type: nucleic-acid assay
Outline: (§2)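 Absorbance at 260 nm followed against temperature for free polynucleotide and complexes, in Na cacodylate buffer pH 7.0, I = 0.05 mol dm^-3. Ligand absorbance subtracted and curves normalized. Tm taken from the first-derivative maximum or by tangent method. ΔTm = Tm(complex) − Tm(free), average of at least two runs, error ±0.5 °C.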

[8] = tested on: DNA; assay: Binding affinity to calf thymus DNA at pH 7.0 by fluorimetric titration; type: nucleic-acid assay; conditions: Bos taurus
Outline: (§3)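 Polynucleotide, given as phosphate concentration, added in portions to the compound in Na cacodylate buffer pH 7.0, I = 0.05 mol dm^-3, with polynucleotide in high excess. Emission recorded 350–550 nm, absorbance below 0.05 at excitation. Ks and n from nonlinear least-squares Scatchard fits. log K recalculated at fixed n = 0.2.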

[9] = tested on: DNA; assay: Binding affinity to calf thymus DNA at 0.1 of [compound]/[calf thymus DNA] at pH 7.0 by thermal denaturation assay; type: nucleic-acid assay; conditions: Bos taurus; outline: as §2
[10] = tested on: DNA; assay: Binding affinity to calf thymus DNA at 0.2 of [compound]/[calf thymus DNA] at pH 7.0 by thermal denaturation assay; type: nucleic-acid assay; conditions: Bos taurus; outline: as §2
[11] = tested on: DNA; assay: Binding affinity to calf thymus DNA at 0.3 of [compound]/[calf thymus DNA] at pH 7.0 by thermal denaturation assay; type: nucleic-acid assay; conditions: Bos taurus; outline: as §2
[12] = species on record: Bos taurus; assay: Inhibition of calf thymus topoisomerase 1-mediated supercoiled plasmid pCI DNA relaxation activity at 10 uM after 30 mins by gel electrophoresis
Outline: (§4)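 Calf thymus topoisomerase I (8 U) with 0.8 µg negatively supercoiled pCI plasmid in relaxation buffer (10 mM Tris-HCl pH 7.5, 175 mM KCl, 5 mM MgCl2, 0.1 mM EDTA, 2.5% glycerol), ± test agent, 37 °C for 30 min. Stopped with SDS, then proteinase K digestion and phenol/chloroform/isoamyl alcohol extraction. Split onto 1% agarose gels with or without 0.5 µg/mL ethidium bromide. Nicked, relaxed and supercoiled bands viewed under UV.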

[13] = species on record: Bos taurus; assay: Inhibition of calf thymus topoisomerase 1 assessed as induction of supercoiled plasmid pCI DNA nicking at 10 uM after 30 mins by gel electrophoresis; outline: as §4
[14] = species on record: Bos taurus; assay: Inhibition of calf thymus topoisomerase 1 assessed as induction of supercoiled plasmid pCI DNA nicking at 100 uM after 30 mins by gel electrophoresis; outline: as §4
[15] = tested on: MIA PaCa-2; assay: Cell cycle arrest in human MiaPaCa2 cells assessed as accumulation at sub G1 phase at 10 uM after 24 hrs by flow cytometry; type: functional
Outline: (§5)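 2 × 10⁵ cells per well, compound (10 µM) added after 24 h, then 24, 48 or 72 h. Floating and attached cells pooled, fixed in 70% ethanol and kept at −20 °C. Stained with PI 1 µg/mL plus RNase A 0.2 µg/µL. 20 000 events by flow cytometry, phase percentages from DNA histograms. Duplicates, repeated at least twice.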

[16] = tested on: MIA PaCa-2; assay: Cell cycle arrest in human MiaPaCa2 cells assessed as accumulation at G1/G0 phase at 10 uM after 24 hrs by flow cytometry; type: functional; outline: as §5
[17] = tested on: MIA PaCa-2; assay: Cell cycle arrest in human MiaPaCa2 cells assessed as accumulation at S phase at 10 uM after 24 hrs by flow cytometry; type: functional; outline: as §5
[18] = tested on: MIA PaCa-2; assay: Cell cycle arrest in human MiaPaCa2 cells assessed as accumulation at G2/M phase at 10 uM after 24 hrs by flow cytometry; type: functional; outline: as §5
[19] = tested on: MIA PaCa-2; assay: Cell cycle arrest in human MiaPaCa2 cells assessed as accumulation at sub G1 phase at 10 uM after 48 hrs by flow cytometry; type: functional; outline: as §5
[20] = tested on: MIA PaCa-2; assay: Cell cycle arrest in human MiaPaCa2 cells assessed as accumulation at G1/G0 phase at 10 uM after 48 hrs by flow cytometry; type: functional; outline: as §5
[21] = tested on: MIA PaCa-2; assay: Cell cycle arrest in human MiaPaCa2 cells assessed as accumulation at S phase at 10 uM after 48 hrs by flow cytometry; type: functional; outline: as §5
[22] = tested on: MIA PaCa-2; assay: Cell cycle arrest in human MiaPaCa2 cells assessed as accumulation at G2/M phase at 10 uM after 48 hrs by flow cytometry; type: functional; outline: as §5
[23] = tested on: MIA PaCa-2; assay: Cell cycle arrest in human MiaPaCa2 cells assessed as accumulation at sub G1 phase at 10 uM after 72 hrs by flow cytometry; type: functional; outline: as §5
[24] = tested on: MIA PaCa-2; assay: Cell cycle arrest in human MiaPaCa2 cells assessed as accumulation at G1/G0 phase at 10 uM after 72 hrs by flow cytometry; type: functional; outline: as §5
[25] = tested on: MIA PaCa-2; assay: Cell cycle arrest in human MiaPaCa2 cells assessed as accumulation at S phase at 10 uM after 72 hrs by flow cytometry; type: functional; outline: as §5
[26] = tested on: MIA PaCa-2; assay: Cell cycle arrest in human MiaPaCa2 cells assessed as accumulation at G2/M phase at 10 uM after 72 hrs by flow cytometry; type: functional; outline: as §5
[27] = tested on: MIA PaCa-2; assay: Induction of apoptosis in human MiaPaCa2 cells at 5 uM after 72 hrs by annexin V assay; type: functional
Outline: (§6)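 2 × 10⁴ cells per well, compounds added after 24 h, exposure 72 h. Floating and attached cells collected, washed and stained with annexin-V-fluorescein plus PI in Hepes buffer, then counted by fluorescence microscopy. Annexin-V-positive cells scored apoptotic, annexin-V/PI-positive scored necrotic. Apoptotic percentage taken relative to total cells.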

[28] = tested on: MIA PaCa-2; assay: Induction of apoptosis in human MiaPaCa2 cells at 10 uM after 72 hrs by annexin V assay; type: functional; outline: as §6
[29] = tested on: HeLa; assay: Induction of apoptosis in human HeLa cells at 5 uM after 72 hrs by annexin V assay; type: functional; outline: as §6
[30] = tested on: HeLa; assay: Induction of apoptosis in human HeLa cells at 10 uM after 72 hrs by annexin V assay; type: functional; outline: as §6
[31] = Binding affinity to polyA-polyU double stranded RNA at pH 7.0 by fluorimetric titration; outline: as §3
[32] = Binding affinity to polyG-polyC double stranded RNA at pH 7.0 by fluorimetric titration; outline: as §3
[33] = species on record: Bos taurus; assay: Inhibition of calf thymus topoisomerase 1-mediated supercoiled plasmid pCI DNA relaxation activity at 200 uM after 30 mins by gel electrophoresis
Outline: (§7)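 Calf thymus topoisomerase I (8 U) with 0.8 µg supercoiled pCI in Tris-HCl pH 7.5 buffer with 175 mM KCl, 5 mM MgCl2, 0.1 mM EDTA and 2.5% glycerol, 37 °C for 30 min. Stopped with SDS, then proteinase K at 37 °C for 15 min and phenol/chloroform extraction. Run on 1% agarose with or without 0.5 µg/mL EtBr and viewed under UV.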

[34] = species on record: Bos taurus; assay: Inhibition of calf thymus topoisomerase 1 assessed as induction of supercoiled plasmid pCI DNA nicking at 200 uM after 30 mins by gel electrophoresis; outline: as §7

Compound	IC50 [1] [µM]	IC50 [2] [µM]	IC50 [3] [µM]	IC50 [4] [µM]	IC50 [5] [µM]	IC50 [6] [µM]	ΔTm [7] [°C]	log K [8]	ΔTm [9] [°C]	ΔTm [10] [°C]	ΔTm [11] [°C]	other results
N=C(N)c1ccc2nc(/C=C/c3ccco3)[nH]c2c1	19	4	> 100	16	12	> 100						
N=C(NC1CCCCC1)c1ccc2nc(/C=C/c3ccco3)[nH]c2c1	65	6	78	> 100	19	> 100	1.6	5.2	1	1.6	1.5	
CC[n+]1c(-c2ccccc2)c2cc(N)ccc2c2ccc(N)cc21												Activity [12]: Active; Activity [13]: inactive
CC[C@@]1(O)C(=O)OCc2c1cc1n(c2=O)Cc2cc3ccccc3nc2-1												Activity [14]: Active
C(=C\c1cccs1)/c1nc2ccc(C3=NCCN3)cc2[nH]1.Cl	11	5	10	11	3	29	2.2	5	1.3	1.3	1.4	Activity [15]: 1%; Activity [16]: 39%; Activity [17]: 42%; Activity [18]: 19%; Activity [19]: 1%; Activity [20]: 49%; Activity [21]: 31%; Activity [22]: 20%; Activity [23]: 3%; Activity [24]: 55%; Activity [25]: 26%; Activity [26]: 19%; Activity [27]: 2%; Activity [28]: 4%; Activity [29]: 8%; Activity [30]: 14%; log K [31]: 5.8; log K [32]: 5.6; Activity [33]: Active; Activity [34]: Active
C(=C\c1ccco1)/c1nc2ccc(C3=NCCN3)cc2[nH]1	67	10	51	50	9	> 100						
